Experimental data: ChEMBL document CHEMBL4373686, “Methyl sulfonamide substituents improve the pharmacokinetic properties of bicyclic 2-pyridone based Chlamydia trachomatis inhibitors” (Medchemcomm, 2019)
Values after ≈ are worked out from the molar mass of the structure shown. Active and inactive are the calls of the source. The rule behind the calls is not given here.

Experiments:
[1] = tested on: Chlamydia trachomatis; assay: (§1) Antibacterial activity against Chlamydia trachomatis 434/Bu serovar L2/ATCC VR-902B in HeLa 229 cells infected with cell lysates from 48 hrs at 2.5 uM compound treated HeLa 229 cells with Chlamydia trachomatis infection assessed as inhibition of reinfection and measured after 48 hrs post re-infection by DAPI staining based arrayscan automated microscopic method relative to control; assay type: functional, organism-based
Summary of the method: (§2)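 HeLa 229 cells infected with C. trachomatis L2 EBs at MOI 0.3–0.5; compound added in RPMI 1 h post infection; 44–48 h, then water lysis. 10-fold serial dilutions of lysate reinfect fresh HeLa; 44–46 h, methanol fixed, anti-Chlamydia/FITC antibody plus DAPI stain, IFUs counted by automated microscopy; % IFU versus DMSO control; three independent experiments, duplicates.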

[2] = tested on: HeLa 229; assay: Cytotoxicity against human HeLa 229 cells assessed as cell viability at 10 uM after 48 hrs resazurin dye based fluorescence method relative to control; conditions: hela 229, 48 h
Summary of the method: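 HeLa cells in colorless DMEM with 10% FBS, compound in 0.5% DMSO for 48 h; resazurin added, 3 h at 37 °C, 5% CO2, dark; fluorescence ex 535/em 595 nm; triplicate wells as percent of DMSO control.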

[3] = AUC (0 to infinity) C3H/HeJ mouse at 1.2 mg/kg, iv measured upto 24 hrs; conditions: in vivo
[4] = Apparent permeability from apical to basolateral side in human Caco2 cells at 1 uM after 15 to 60 mins by LC-MS/MS analysis; assay type: ADME, cell-based; conditions: caco-2, 1 µM
Summary of the method: (§3)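 Caco-2 monolayers (passage 94–105) used on day 21 on filter supports; 1 μM donor solution applied apical or basolateral, pH 7.4 both chambers, 37 °C, 500 rpm stirring. Receiver sampled at 15, 30, 60 min, donor at 60 min for mass balance; LC-MS/MS with warfarin internal standard.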

[5] = Clearance in C3H/HeJ mouse at 1.2 mg/kg, iv measured upto 24 hrs; conditions: in vivo
[6] = Solubility of compound in PBS at 0.2 to 0.5 mg after 48 hrs by LC-MS/MS based shake flask method; assay type: physicochemical
[7] = Cmax in C3H/HeJ mouse at 1.2 mg/kg, iv measured upto 24 hrs; conditions: in vivo
[8] = Fraction unbound in CD-1 mouse plasma at 10 uM incubated for 4 hrs by LC-MS/MS-based equilibrium dialysis method; assay type: ADME, cell-free
Summary of the method: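 Rapid equilibrium dialysis: 10% CD-1 mouse plasma in isotonic buffer spiked to 10 μM compound, 1% DMSO final, against phosphate buffer pH 7.4; 37 °C, 900 rpm, 4 h. Matrix-matched samples precipitated with methanol, LC-MS/MS; fu corrected for plasma dilution.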

[9] = Volume of distribution at steady state in C3H/HeJ mouse at 1.2 mg/kg, iv measured upto 24 hrs; conditions: in vivo
[10] = Efflux ratio of apparent permeability in human Caco2 cells at 1 uM after 15 to 60 mins by LC-MS/MS analysis; assay type: ADME, cell-based; conditions: caco-2, 1 µM; summary of the method: as §3
[11] = Intrinsic clearance in human liver microsomes at 1 uM incubated for 5 to 60 mins in presence of NADPH by LC-MS/MS analysis; assay type: ADME, Microsome
Summary of the method: (§4)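 Liver microsomes 0.5 mg/ml, compound 1 μM in 100 mM phosphate pH 7.4; started with 1 mM NADPH (final). Sampled 0–60 min, quenched in cold acetonitrile, parent remaining by LC-MS/MS; ln % remaining versus time fitted by linear regression.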

[12] = tested on: Chlamydia trachomatis; assay: as §1, with “1” for “2.5”; assay type: functional, organism-based; summary of the method: as §2
[13] = Intrinsic clearance in mouse liver microsomes at 1 uM incubated for 5 to 60 mins in presence of NADPH by LC-MS/MS analysis; assay type: ADME, Microsome; summary of the method: as §4
[14] = Half life in C3H/HeJ mouse at 1.2 mg/kg, iv measured upto 24 hrs; conditions: in vivo
[15] = Half life in C3H/HeJ mouse at 1 mg/kg, iv measured upto 24 hrs; assay type: ADME, organism-based; conditions: in vivo
Summary of the method: (§5)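 Female C3H mice, three per dose and route; IV as 50 μL tail-vein injection in PBS with 10% cremophor, 5% EtOH, 4% DMSO; PO as 100 μL gavage in lipid-vehicle/water emulsion. Tail-vein blood at 10 min (IV) and 0.5–24 h; acetonitrile mixed, methanol extracted, LC-MS/MS against spiked blank blood standards; non-compartmental analysis, errors as SD.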

[16] = Volume of distribution at steady state in C3H/HeJ mouse at 1 mg/kg, iv measured upto 24 hrs; assay type: ADME, organism-based; conditions: in vivo; summary of the method: as §5
[17] = tested on: Chlamydia trachomatis; assay: Antibacterial activity against Chlamydia trachomatis serovar D/ATCC VR-885 infected in C3H/HeJ mouse assessed as reduction in vaginal infection at 10 mg/kg, po BID administered 21 consecutive days by vaginal swab based immunostaining arrayscan automated microscopic method; assay type: functional, organism-based; conditions: in the assay text read “7 consecutive days” for “21 consecutive days”
Summary of the method: (§6)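 Female C3H/HeJ mice given 2.4 mg medroxyprogesterone acetate s.c. 10 and 3 days before intravaginal infection (5000 CFU). Nine mice dosed by gavage 100 μL of 2.33 mg/mL emulsion, twice daily; vehicle and doxycycline groups. Vaginal swabs on days 2–21 titrated on HeLa cells, immunostained, counted by automated microscopy.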

[18] = Tmax in C3H/HeOuJ mouse at 10 mg/kg, po measured upto 24 hrs; conditions: in vivo
[19] = AUC (0 to infinity) in C3H/HeOuJ mouse at 1 mg/kg, iv measured upto 24 hrs; conditions: in vivo
[20] = AUC (0 to infinity) in C3H/HeOuJ mouse at 10 mg/kg, po measured upto 24 hrs; conditions: in vivo
[21] = Cmax in C3H/HeJ mouse at 10 mg/kg, po measured upto 24 hrs; assay type: ADME, organism-based; set-up: dose 10 mg/kg, route oral; conditions: in vivo; summary of the method: as §5
[22] = Half life in C3H/HeOuJ mouse at 10 mg/kg, po measured upto 24 hrs; conditions: in vivo
[23] = Oral bioavailability in C3H/HeOuJ mouse at 10 mg/kg measured upto 24 hrs; conditions: in vivo
[24] = Clearance in C3H/HeOuJ mouse at 1 mg/kg, iv measured upto 24 hrs; conditions: in vivo
[25] = Cmax in C3H/HeOuJ mouse at 1 mg/kg, iv measured upto 24 hrs; conditions: in vivo
[26] = Toxicity in C3H/HeJ mouse infected with Chlamydia trachomatis serovar D/ATCC VR-885 assessed as vital signs at 10 mg/kg, po BID administered 21 consecutive days; assay type: organism-based; conditions: in vivo, in the assay text read “7 consecutive days” for “21 consecutive days”; summary of the method: as §6
[27] = AUC (0 to infinity) C3H/HeOuJ mouse at 0.9 mg/kg, iv measured upto 24 hrs; assay type: ADME, organism-based; set-up: dose 0.9 mg/kg, route intravenous, time infinity; conditions: in vivo; summary of the method: as §5
[28] = Volume of distribution at steady state in C3H/HeJ mouse at 0.9 mg/kg, iv measured upto 24 hrs; conditions: in vivo
[29] = Half life in C3H/HeOuJ mouse at 0.9 mg/kg, iv measured upto 24 hrs; assay type: ADME, organism-based; conditions: in vivo; summary of the method: as §5
[30] = Cmax in C3H/HeOuJ mouse at 0.9 mg/kg, iv measured upto 24 hrs; assay type: ADME, organism-based; set-up: dose 0.9 mg/kg, route intravenous; conditions: in vivo; summary of the method: as §5
[31] = Clearance in C3H/HeOuJ mouse at 0.9 mg/kg, iv measured upto 24 hrs; assay type: ADME, organism-based; conditions: in vivo; summary of the method: as §5

Row | Compound | inhibition [1] [%] | Activity [2] [%] | inhibition [12] [%] | further results
1 | CS(=O)(=O)Nc1c(Cc2cccc3ccccc23)cc(=O)n2c1SCC2c1nc(-c2ccccc2)n[nH]1 (racemic) | 20 | 93 |  | 
2 | Nc1c(Cc2cccc3ccccc23)c(C2CC2)c2n(c1=O)C(n1cc(-c3ccccc3)nn1)CS2 (racemic) | 91 |  | 90 | AUC(0-inf) [3]: 0.1 µM·h; Papp [4]: 0.33 ×10⁻⁶ cm/s; CL [5]: 0.51 L/h; solubility thermodynamic at 48 h [6]: 0.31 µM (≈ 0.152 µg/mL); Cmax [7]: 40 nM; Fu [8]: < 0.1%; Vdss [9]: 27 L/kg; Ratio [10]: 0.6; CLH [11]: 187 µL/min/mg; CLH [13]: 135 µL/min/mg; t1/2 [14]: 3.7 h
3 | COc1c(Cc2cccc3ccccc23)c(N)c(=O)n2c1SCC2C(=O)Nc1ccc(C)cc1 (racemic) | 51 | 91 |  | 
4 | O=C(Nc1ccccc1)C1CSc2c(O)c(Cc3cccc4ccccc34)cc(=O)n21 (racemic) | 21 | 93 |  | 
5 | COc1c(Cc2cccc(C)c2C)cc(=O)n2c1SCC2c1nc(-c2ccccc2)no1 (racemic) | 1 | 91 |  | 
6 | COc1c(Cc2cccc3ccccc23)cc(=O)n2c1SCC2C(=O)Nc1ccc(C)cc1 (racemic) | 94 | 89 | 62 | 
7 | COc1c(Cc2cccc3ccccc23)cc(=O)n2c1SCC2n1cc(-c2ccccc2)nn1 (racemic) | 81 | 87 |  | 
8 | COc1c(Cc2cccc(C)c2C)c(N)c(=O)n2c1SCC2C(=O)Nc1cc(C)cc(F)c1 (racemic) | 47 | 92 |  | 
9 | COc1c(Cc2cccc(C)c2C)cc(=O)n2c1SCC2C(=O)Nc1ccccc1 (racemic) | 51 | 89 | 22 | 
10 | Cc1cc(F)cc(NC(=O)C2CSc3c(NS(C)(=O)=O)c(Cc4cccc5ccccc45)cc(=O)n32)c1 (racemic) | 6 | 91 | 6 | 
11 | Cc1cccc(NC(=O)C2CSc3c(NS(C)(=O)=O)c(Cc4cccc5ccccc45)cc(=O)n32)c1 (racemic) | -2 | 92 |  | 
12 | CS(=O)(=O)Nc1c(Cc2cccc3ccccc23)cc(=O)n2c1SCC2n1cc(-c2ccccc2)nn1 (racemic) | 88 | 91 |  | 
13 | COc1c(Cc2cccc(C)c2C)cc(=O)n2c1SCC2C(=O)Nc1ccc(C)cc1 (racemic) | 98 | 88 | 71 | 
14 | CN(C)c1c(Cc2cccc3ccccc23)cc(=O)n2c1SCC2C(=O)Nc1ccccc1 (racemic) | 94 | 92 | 78 | 
15 | Nc1c(Cc2cccc3ccccc23)c(C2CC2)c2n(c1=O)C(C(=O)Nc1ccccc1)CS2 (racemic) | 98 |  | 94 | 
16 | CC(C)Nc1c(Cc2cccc3ccccc23)cc(=O)n2c1SCC2C(=O)Nc1ccccc1 (racemic) | 79 | 91 | 25 | 
17 | O=C(Nc1ccccc1)C1CSc2c(C3CC3)c(Cc3cccc4ccccc34)cc(=O)n21 (racemic) | 87 |  | 67 | 
18 | COc1c(Cc2cccc3ccccc23)cc(=O)n2c1SCC2C(=O)Nc1ccccc1 (racemic) | 24 | 91 |  | 
19 | COC(=O)Nc1c(Cc2cccc3ccccc23)cc(=O)n2c1SCC2C(=O)Nc1ccccc1 (racemic) | 12 | 88 |  | 
20 | COc1c(Cc2cccc3ccccc23)c(N)c(=O)n2c1SCC2C(=O)Nc1ccccc1 (racemic) | 25 | 94 |  | 
21 | COc1c(Cc2cccc(C)c2C)c(N)c(=O)n2c1SCC2c1nc(-c2ccccc2)no1 (racemic) | 17 | 94 |  | 
22 | CS(=O)(=O)Nc1c(Cc2cccc3ccccc23)cc(=O)n2c1SCC2C(=O)Nc1ccccc1 (racemic) | 89 | 94 | 23 | t1/2 [15]: 5.3 h; Vdss [16]: 0.62 L/kg; Papp [4]: 30 ×10⁻⁶ cm/s; Activity [17]: inactive; Tmax [18]: 1 h; solubility thermodynamic at 48 h [6]: 1.3 µM (≈ 0.657 µg/mL); AUC [19]: 4.8 µM·h; AUC [20]: 20.3 µM·h; Fu [8]: 0.39%; Cmax [21]: 3700 nM; t1/2 [22]: 2.6 h; Ratio [10]: 2; CLH [11]: 39 µL/min/mg; F [23]: 41%; CL [24]: 0.01 L/h; Cmax [25]: 1700 nM; Activity [26]: Non-Toxic; CLH [13]: 59 µL/min/mg
23 | COc1c(Cc2cccc(C)c2C)c(N)c(=O)n2c1SCC2C(=O)Nc1ccc(C)cc1 (racemic) | 56 | 93 |  | 
24 | CC(=O)Nc1c(Cc2cccc3ccccc23)cc(=O)n2c1SCC2C(=O)Nc1ccccc1 (racemic) | 3 | 90 | 44 | 
25 | COc1c(Cc2cccc(C)c2C)cc(=O)n2c1SCC2C(=O)Nc1cc(C)cc(F)c1 (racemic) | 95 | 90 | 77 | AUC(0-inf) [27]: 0.95 µM·h; Papp [4]: 2.1 ×10⁻⁶ cm/s; Vdss [28]: 1.1 L/kg; solubility thermodynamic at 48 h [6]: 0.32 µM (≈ 0.145 µg/mL); t1/2 [29]: 1.2 h; Fu [8]: 0.1%; Cmax [30]: 410 nM; Ratio [10]: 3.2; CLH [11]: 184 µL/min/mg; CL [31]: 0.04 L/h; CLH [13]: 440 µL/min/mg
26 | COc1c(Cc2cccc(C)c2C)c(N)c(=O)n2c1SCC2C(=O)Nc1ccccc1 (racemic) | 25 | 94 |  | 
